Measured values gathered from unrelated publications.
Lines come from different studies, so protocols differ.
Organism: Acinetobacter baumannii
Effect on: microbial growth

With O=[N+]([O-])c1ccc(O)c2ncccc12 the MIC was 1.56 µM (19606).
The MIC of NC1CCCCc2c1[nH]c1ccc(Cl)c(Cl)c21 (stereo not shown) is reported as 16 µg/mL (broth dilution; ATCC19606).
The MIC of C[C@H]1COc2c(N3CCN(C)CC3)c(F)cc3c(=O)c(C(=O)O)cn1c23 is reported as 3.3 µM (broth dilution).
With O=C(O)c1ccc(-n2cc(/C=N/Nc3cccc(Br)c3)c(-c3cccc(F)c3)n2)cc1 the MIC was 12.5 µg/mL (ATCCBAA1605).
CN(Cc1ccc2cc3c(c(O)c2c1)C(=O)C1=C(O)[C@]2(O)C(=O)C(C(N)=O)=C(O)[C@@H](N(C)C)[C@@H]2C[C@@H]1C3)c1ccccc1 has an MIC of 32 µg/mL (broth dilution; ATCC19606).
CC(C)Oc1c(NC(=O)c2ccc(NC(=O)[C@H](CC(N)=O)NC(=O)c3ccc(NC(=O)c4ccc(C#N)s4)cc3)cc2)ccc(C(=O)Nc2ccc(C(=O)O)cc2)c1O gave an MIC of 0.125 µg/mL (DSM30008).
CCCCCCC/C=C/C(=O)N1C(=O)/C(=C(\O)c2ccc(OCOCCOC)cc2)C(=O)C1CC(C)C (stereo not shown) gave an MIC of 200 µg/mL (ATCC19606).
O=C(CCCCCC[P+](c1ccccc1)(c1ccccc1)c1ccccc1)Nc1ccc(O)c(O)c1.[Br-] has an MIC of > 32 µg/mL (broth dilution; ATCC19606; 18 h).
With COc1ncc(O)c2c1C[C@H]1C[C@H]3[C@H](N(C)C)C(O)=C(C(N)=O)C(=O)[C@@]3(O)C(O)=C1C2=O.Cl.Cl the MIC was 0.5 µg/mL (broth dilution; ATCC19606).
The MIC of C[C@@H](O)[C@H]1C(=O)N2C(C(=O)O)=C(SCCN=CN)C[C@H]12 is reported as 1 µM (broth dilution; KCCM40203; 16 h).
CC(C)Oc1c(NC(=O)c2ccc(NC(=O)[C@H](CC(N)=O)NC(=O)c3ccc(NC(=O)c4ccc(C#N)cn4)cc3)cc2)ccc(C(=O)Nc2ccc(C(=O)O)cc2)c1O has an MIC of 0.125 µg/mL (DSM30008).
For CC(NCCCNC(=O)c1ccc(Cl)s1)c1cc2cc(Br)ccc2[nH]1 (stereo not shown), the MIC was 32 µg/mL (broth dilution; ATCC19606).
O=C(CCc1ccc(O)c(O)c1)NCCCCCCCC[P+](c1ccccc1)(c1ccccc1)c1ccccc1.[Br-] gave an MIC of > 32 µg/mL (broth dilution; ATCC19606; 18 h).
For CN(C)[C@@H]1C(O)=C(C(N)=O)C(=O)[C@@]2(O)C(O)=C3C(=O)c4c(c(F)c5ccc(CNC6CC6)cc5c4O)C[C@H]3C[C@@H]12, the MIC was 1 µg/mL (broth dilution; ATCC19606).
For CNc1nc(Cl)c2c(c1O)C(=O)C1=C(O)[C@]3(O)C(=O)C(C(N)=O)=C(O)[C@@H](N(C)C)[C@@H]3C[C@@H]1C2.Cl.Cl.Cl, the MIC was 0.031 µg/mL (broth dilution; ATCC19606).
O=C(CCCCCC[P+](c1ccccc1)(c1ccccc1)c1ccccc1)Nc1cc(O)c(O)c(O)c1.[Br-] has an MIC of > 32 µg/mL (broth dilution; ATCC19606; 18 h).
For CN(C)c1nc(NC(=O)CNC(C)(C)C)c(O)c2c1C[C@H]1C[C@H]3[C@H](N(C)C)C(O)=C(C(N)=O)C(=O)[C@@]3(O)C(O)=C1C2=O.Cl, the MIC was > 32 µg/mL (broth dilution; ATCC19606).
N=C(N)c1ccc(OCc2ccc(-c3ccccc3)cc2COc2ccc(C(=N)N)cc2)cc1 has an MIC of > 200 µg/mL (broth dilution; ATCC17978).
CCCNc1nc(F)c2c(c1O)C(=O)C1=C(O)[C@]3(O)C(=O)C(C(N)=O)=C(O)[C@@H](N(C)C)[C@@H]3C[C@@H]1C2.Cl.Cl gave an MIC of 0.125 µg/mL (broth dilution; ATCC19606).
N=C(N)c1cccc(OCc2ccc(COc3cccc(C(=N)N)c3)cc2)c1 has an MIC of > 200 µg/mL (broth dilution; ATCC17978).
CC[C@H]1OC(=O)[C@H](C)[C@@H](O[C@H]2C[C@@](C)(OC)[C@@H](O)[C@H](C)O2)[C@H](C)[C@@H](O[C@@H]2O[C@H](C)C[C@H](N(C)C)[C@H]2O)[C@](C)(O)C[C@@H](C)C(=O)[C@H](C)[C@@H](O)[C@]1(C)O has an MIC of 50 µg/mL (ATCC19606).
For C/C(O)=C1\C(=O)C(CC(C)C)N(C(=O)CCCCCc2ccccc2)C1=O (stereo not shown), the MIC was > 200 µg/mL (ATCC19606).
C[C@H]1COc2c(N3CCN(C)CC3)c(F)cc3c(=O)c(C(=O)O)cn1c23 gave an MIC of ≤ 0.125 µg/mL (broth dilution; ATCC19606).
The MIC of O=C(Nc1ccc([N+](=O)[O-])cc1F)c1ccccc1O is reported as > 64 µg/mL (broth dilution; BAA1605).
The MIC of CN(C)[C@@H]1C(O)=C(C(N)=O)C(=O)[C@@]2(O)C(O)=C3C(=O)c4c(cc5ccc(-c6ccccc6)cc5c4O)C[C@H]3C[C@@H]12 is reported as 32 µg/mL (broth dilution; ATCC19606).
CC(C)(O/N=C(\C(=O)N[C@@H]1C(=O)N2C(C(=O)[O-])=C(C[N+]3(CCNC(=O)c4ccc(O)c(O)c4Cl)CCCC3)CS[C@H]12)c1csc(N)n1)C(=O)O has an MIC of 0.2 µM (DSM30007).
For NC1CCCCc2c1[nH]c1cc(Cl)c(Cl)cc21 (stereo not shown), the MIC was 8 µg/mL (broth dilution; ATCC19606).
N=C(N)c1ccc(OCc2cc(Br)cc(COc3ccc(C(=N)N)cc3)c2)cc1 has an MIC of > 200 µg/mL (broth dilution; ATCC17978).
The MIC of O=C(CCCCCCCCCC[P+](c1ccccc1)(c1ccccc1)c1ccccc1)Nc1ccc(O)c(O)c1.[Br-] is reported as > 32 µg/mL (broth dilution; ATCC19606; 18 h).
CC(C)(O/N=C(\C(=O)N[C@@H]1C(=O)N2C(C(=O)[O-])=C(C[n+]3ccccc3)CS[C@H]12)c1csc(N)n1)C(=O)O gave an MIC of 4 µg/mL (broth dilution; ATCC19606).
The MIC of O=[N+]([O-])c1ccc(/C=N/Nc2nc(Nc3ccccc3)nc(N3CCOCC3)n2)o1 is reported as > 120 µM.
For CCCCCCC/C=C/C(=O)N1C(=O)/C(=C(/C)O)C(=O)C1CO (stereo not shown), the MIC was > 200 µg/mL (ATCC19606).
CC(C)CNc1nc(Cl)c2c(c1O)C(=O)C1=C(O)[C@]3(O)C(=O)C(C(N)=O)=C(O)[C@@H](N(C)C)[C@@H]3C[C@@H]1C2.Cl.Cl.Cl has an MIC of 2 µg/mL (broth dilution; ATCC19606).
NC[C@@H]1O[C@H](O[C@H]2[C@@H](O)[C@H](O[C@@H]3[C@@H](O)[C@H](N)C[C@H](N)[C@H]3O[C@H]3O[C@H](CO)[C@@H](O)[C@H](O)[C@H]3N)O[C@@H]2CO)[C@H](N)[C@@H](O)[C@@H]1O gave an MIC of 2 to 4 µg/mL.
With CCCCCCC/C=C/C(=O)N1C(=O)/C(=C(/C)O)C(=O)C1Cc1ccc(OC(C)(C)C)cc1 (stereo not shown) the MIC was > 200 µg/mL (ATCC19606).
For O=C(O)c1ccc(-n2cc(/C=N/Nc3ccc(Br)cc3)c(-c3cccc(F)c3)n2)cc1, the MIC was 6.25 µg/mL (ATCCBAA1605).
For CCCCCCC/C=C/C(=O)N1C(=O)/C(=C(\O)c2ccncc2)C(=O)C1CC(C)C (stereo not shown), the MIC was > 200 µg/mL (ATCC19606).
CN(C)[C@@H]1C(O)=C(C(N)=O)C(=O)[C@@]2(O)C(O)=C3C(=O)c4c(O)cnc(-c5ccccc5)c4C[C@H]3C[C@@H]12.Cl.Cl has an MIC of 0.125 µg/mL (broth dilution; ATCC19606).
For CCCCCCC/C=C/C(=O)N1C(=O)/C(=C(/C)O)C(=O)C1CCCCN (stereo not shown), the MIC was > 200 µg/mL (ATCC19606).
With O=C(O)c1ccc(-n2cc(/C=N/Nc3ccc(Cl)cc3)c(-c3ccc4ccccc4c3)n2)cc1 the MIC was 12.5 µg/mL (ATCCBAA1605).
